Data: ChEMBL document CHEMBL1134337, “Behavioral approach to nondyskinetic dopamine antagonists: identification of seroquel” (J Med Chem, 2001)

Key:
[1] = molecular target: D(2) dopamine receptor (Rattus norvegicus) (UniProt P61169); assay: Binding affinity at dopamine receptor D2 from rat by spiropiperidone displacement.
Method in brief: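 D2 receptor binding was read as % displacement of spiropiperidone, with test compound at 1000 nM unless stated otherwise. IC50 values used at least five concentrations per compound in triplicate. Each value is the mean of two replicate experiments differing by 5% or less.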

[2] = system: Mus musculus; assay: Antagonism of apomorphine induced climbing was determined in female swiss -Webster mice after (i.p.) +SKF525A administration of 2.5 mg/kg; assay type: functional; conditions: route intraperitoneal
Method in brief: (§1)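 Female Swiss-Webster mice (about 20 g) were fasted about 24 h, then given test compound or vehicle ip or po (N = 20 per group). Vehicle was 0.5% w/w hydroxypropylmethylcellulose with 0.1% w/w Tween 80 in water. After 30 min, mice received apomorphine HCl 1.25 mg/kg sc. At 13 min, each mouse was watched for 1 min; score was mean of highest and lowest rung of 27. Groups were compared with vehicle by Student's t-test.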

[3] = system: Mus musculus; assay: Antagonism of apomorphine induced climbing was determined in female swiss -Webster mice after (i.p.) +SKF525A administration of 10 mg/kg; assay type: functional; conditions: route intraperitoneal; method in brief: as §1
[4] = system: Mus musculus; assay: Antagonism of apomorphine induced climbing was determined in female swiss -Webster mice after (ip) administration of 2.5 mg/kg; assay type: functional; method in brief: as §1
[5] = system: Mus musculus; assay: Antagonism of apomorphine induced climbing was determined in female swiss -Webster mice after (po) administration of 20 mg/kg; assay type: functional; method in brief: as §1
[6] = system: Mus musculus; assay: Antagonism of apomorphine induced climbing was determined in female swiss -Webster mice after (p.o.) +SKF525A administration of 5 mg/kg; assay type: functional; conditions: route oral; method in brief: as §1
[7] = system: Mus musculus; assay: Antagonism of apomorphine induced climbing was determined in female swiss -Webster mice after (p.o.) +SKF525A administration of 10 mg/kg; assay type: functional; conditions: route oral; method in brief: as §1
[8] = system: Mus musculus; assay: Antagonism of apomorphine induced climbing was determined in female swiss -Webster mice after (po) administration of 5 mg/kg; assay type: functional; method in brief: as §1
[9] = system: Mus musculus; assay: Antagonism of apomorphine induced climbing was determined in female swiss -Webster mice after (ip) administration of 5 mg/kg; assay type: functional; method in brief: as §1
[10] = system: Mus musculus; assay: Antagonism of apomorphine induced climbing was determined in female swiss -Webster mice after (p.o.) +SKF525A administration of 20 mg/kg; assay type: functional; conditions: route oral; method in brief: as §1
[11] = system: Mus musculus; assay: Antagonism of apomorphine induced climbing was determined in female swiss -Webster mice after (ip) administration of 10 mg/kg; assay type: functional; method in brief: as §1
[12] = system: Mus musculus; assay: Antagonism of apomorphine induced climbing was determined in female swiss -Webster mice after (po) administration of 10 mg/kg; assay type: functional; method in brief: as §1
[13] = system: Mus musculus; assay: Antagonism of apomorphine induced climbing was determined in female swiss -Webster mice after (i.p.) +SKF525A administration of 5 mg/kg; assay type: functional; conditions: route intraperitoneal; method in brief: as §1
[14] = system: Mus musculus; assay: Antagonism of apomorphine induced climbing was determined in female swiss -Webster mice after (ip) administration of 20 mg/kg; assay type: functional; method in brief: as §1
[15] = system: Mus musculus; assay: Antagonism of apomorphine induced climbing was determined in female swiss -Webster mice after (i.p.) +SKF525A administration of 20 mg/kg; assay type: functional; conditions: route intraperitoneal; method in brief: as §1

Chain of D(2) dopamine receptor (Rattus norvegicus) (P61169 whole entry): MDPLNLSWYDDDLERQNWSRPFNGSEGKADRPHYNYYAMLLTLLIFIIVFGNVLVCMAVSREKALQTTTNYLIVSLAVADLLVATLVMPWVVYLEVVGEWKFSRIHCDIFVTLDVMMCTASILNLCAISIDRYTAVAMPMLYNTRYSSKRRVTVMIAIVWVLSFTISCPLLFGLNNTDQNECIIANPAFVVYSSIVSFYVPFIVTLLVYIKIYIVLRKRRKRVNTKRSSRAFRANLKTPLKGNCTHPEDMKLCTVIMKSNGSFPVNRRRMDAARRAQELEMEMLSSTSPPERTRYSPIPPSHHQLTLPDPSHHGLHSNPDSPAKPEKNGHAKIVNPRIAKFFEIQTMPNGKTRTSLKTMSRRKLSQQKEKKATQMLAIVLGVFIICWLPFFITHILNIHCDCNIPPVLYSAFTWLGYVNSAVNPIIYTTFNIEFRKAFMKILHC

## CN1CCN(C2=Nc3ccccc3Sc3ccccc32)CC1
[1]
  % displacement of spiropiperidone: 35%
[2]
  Activity: 23
[3]
  Activity: 18
[4]
  Activity: 21
[5]
  Activity: 0
[6]
  Activity: 23
[7]
  Activity: 18
[8]
  Activity: 21
[9]
  Activity: 14
[10]
  Activity: 9
[11]
  Activity: 3
[12]
  Activity: 8
[13]
  Activity: 21
[14]
  Activity: 0
[15]
  Activity: 3
